Data as given in ChEMBL document CHEMBL4354804, “Discovery of a New Isoxazole-3-hydroxamate-Based Histone Deacetylase 6 Inhibitor SS-208 with Antitumor Activity in Syngeneic Melanoma Mouse Models” (J Med Chem, 2019).
pIC50: −log10 of the molar value.

Experiments:
Salmonella typhimurium [1] = assay: Genotoxicity against Salmonella Typhimurium TA1537 assessed as revertant colonies at 0.075 to 250 ug/well by Ames test; assay type: toxicity, organism-based; conditions: salmonella enterica subsp. enterica serovar typhimurium
Salmonella typhimurium [2] = assay: Genotoxicity against Salmonella Typhimurium TA97A assessed as revertant colonies at 0.075 to 250 ug/well in presence of mammalian microsomal enzyme S9 mix by Ames test; assay type: toxicity, organism-based; conditions: salmonella enterica subsp. enterica serovar typhimurium
[3] = Half life in mouse liver microsomes in presence of NADPH; assay type: ADME, Microsome
In short: (§1)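 Liver microsomal stability in mouse and human microsomes with NADPH; half-life in minutes.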

Salmonella typhimurium [4] = assay: Genotoxicity against Salmonella Typhimurium TA97A assessed as revertant colonies at 0.075 to 250 ug/well by Ames test; assay type: toxicity, organism-based; conditions: salmonella enterica subsp. enterica serovar typhimurium
Homo sapiens [5] = organism: Homo sapiens; assay: Selectivity index, ratio of IC50 for recombinant full length C-terminal His/FLAG tagged human HDAC1 (1 to 482 residues) expressed in baculovirus infected sf9 insect cells using p53 (379 to 382 residues) derived fluorogenic peptide RHKKAc as substrate preincubated for 5 to 10 mins followed by …
Salmonella typhimurium [6] = assay: Genotoxicity against Salmonella Typhimurium TA1537 assessed as revertant colonies at 0.075 to 250 ug/well in presence of mammalian microsomal enzyme S9 mix by Ames test; assay type: toxicity, organism-based; conditions: salmonella enterica subsp. enterica serovar typhimurium
[7] = Half life in human liver microsomes in presence of NADPH; assay type: ADME, Microsome; in short: as §1
Histone deacetylase 1 [8] = target: T1, Histone deacetylase 1 (Homo sapiens, UniProt Q13547); assay: Inhibition of human recombinant HDAC1 using fluorogenic substrate incubated for 15 mins by fluorescence assay
T1 sequence (Q13547 whole entry): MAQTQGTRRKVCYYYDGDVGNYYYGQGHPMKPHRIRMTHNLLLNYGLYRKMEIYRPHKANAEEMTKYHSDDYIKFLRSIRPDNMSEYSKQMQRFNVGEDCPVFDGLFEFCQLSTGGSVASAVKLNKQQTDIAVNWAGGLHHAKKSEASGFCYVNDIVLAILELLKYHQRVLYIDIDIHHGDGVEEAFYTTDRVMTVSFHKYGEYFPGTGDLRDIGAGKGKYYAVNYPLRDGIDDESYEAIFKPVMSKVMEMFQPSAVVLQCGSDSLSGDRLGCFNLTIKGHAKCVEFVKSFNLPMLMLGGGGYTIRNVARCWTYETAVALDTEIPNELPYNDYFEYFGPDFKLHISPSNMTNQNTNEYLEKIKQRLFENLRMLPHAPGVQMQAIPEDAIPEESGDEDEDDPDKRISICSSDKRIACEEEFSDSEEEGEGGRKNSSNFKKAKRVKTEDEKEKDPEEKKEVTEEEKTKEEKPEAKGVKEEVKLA

[9] = target: T2, Protein deacetylase HDAC6 (Homo sapiens, UniProt Q9UBN7); assay: Inhibition of human recombinant HDAC6 using fluorogenic substrate incubated for 30 mins by fluorescence assay
T2 sequence (Q9UBN7 whole entry): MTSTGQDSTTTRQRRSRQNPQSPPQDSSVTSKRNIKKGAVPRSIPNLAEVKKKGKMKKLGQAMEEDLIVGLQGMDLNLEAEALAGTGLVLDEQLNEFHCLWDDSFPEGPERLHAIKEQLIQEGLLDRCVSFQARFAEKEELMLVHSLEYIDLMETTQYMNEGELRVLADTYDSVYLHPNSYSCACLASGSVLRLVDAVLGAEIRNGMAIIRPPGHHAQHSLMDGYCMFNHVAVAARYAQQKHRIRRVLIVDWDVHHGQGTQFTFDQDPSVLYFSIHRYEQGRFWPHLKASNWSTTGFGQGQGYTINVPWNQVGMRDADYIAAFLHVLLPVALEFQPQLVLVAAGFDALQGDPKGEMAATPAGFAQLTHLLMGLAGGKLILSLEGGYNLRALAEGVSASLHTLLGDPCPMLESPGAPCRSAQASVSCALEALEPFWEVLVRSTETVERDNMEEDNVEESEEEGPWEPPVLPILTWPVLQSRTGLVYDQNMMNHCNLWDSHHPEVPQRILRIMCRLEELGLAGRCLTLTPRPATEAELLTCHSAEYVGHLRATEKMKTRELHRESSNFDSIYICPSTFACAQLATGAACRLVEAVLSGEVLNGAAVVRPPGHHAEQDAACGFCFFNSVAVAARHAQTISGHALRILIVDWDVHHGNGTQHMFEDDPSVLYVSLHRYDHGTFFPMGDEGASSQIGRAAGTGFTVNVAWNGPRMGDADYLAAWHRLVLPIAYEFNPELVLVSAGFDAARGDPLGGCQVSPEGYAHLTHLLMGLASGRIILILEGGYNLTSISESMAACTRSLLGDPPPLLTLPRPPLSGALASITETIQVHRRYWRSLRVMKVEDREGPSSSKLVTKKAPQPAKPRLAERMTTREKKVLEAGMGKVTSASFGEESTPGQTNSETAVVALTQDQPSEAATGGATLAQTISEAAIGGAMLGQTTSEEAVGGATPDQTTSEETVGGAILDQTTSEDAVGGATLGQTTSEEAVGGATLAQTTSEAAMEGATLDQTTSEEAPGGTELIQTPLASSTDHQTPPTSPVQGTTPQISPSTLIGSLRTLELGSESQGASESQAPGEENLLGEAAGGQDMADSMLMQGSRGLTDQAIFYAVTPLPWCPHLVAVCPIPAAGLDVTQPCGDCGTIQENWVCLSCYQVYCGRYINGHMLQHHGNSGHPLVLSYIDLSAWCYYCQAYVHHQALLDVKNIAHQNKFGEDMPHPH

Homo sapiens [10] = organism: Homo sapiens; assay: Selectivity index, ratio of IC50 for inhibition of human recombinant HDAC1 using fluorogenic substrate incubated for 15 mins by fluorescence assay to IC50 for inhibition of human recombinant HDAC6 using fluorogenic substrate incubated for 30 mins by fluorescence assay
Histone deacetylase 4 = Histone deacetylase 4 (Homo sapiens, UniProt P56524); assay: Inhibition of recombinant human HDAC4 expressed in HEK293T/17 cells using Boc-Lys(TFA)-AMC as substrate preincubated for 10 mins followed by substrate addition and measured after 30 mins by fluorescence-based assay
Histone deacetylase 4, sequence (P56524 whole entry, the tested form may be a part): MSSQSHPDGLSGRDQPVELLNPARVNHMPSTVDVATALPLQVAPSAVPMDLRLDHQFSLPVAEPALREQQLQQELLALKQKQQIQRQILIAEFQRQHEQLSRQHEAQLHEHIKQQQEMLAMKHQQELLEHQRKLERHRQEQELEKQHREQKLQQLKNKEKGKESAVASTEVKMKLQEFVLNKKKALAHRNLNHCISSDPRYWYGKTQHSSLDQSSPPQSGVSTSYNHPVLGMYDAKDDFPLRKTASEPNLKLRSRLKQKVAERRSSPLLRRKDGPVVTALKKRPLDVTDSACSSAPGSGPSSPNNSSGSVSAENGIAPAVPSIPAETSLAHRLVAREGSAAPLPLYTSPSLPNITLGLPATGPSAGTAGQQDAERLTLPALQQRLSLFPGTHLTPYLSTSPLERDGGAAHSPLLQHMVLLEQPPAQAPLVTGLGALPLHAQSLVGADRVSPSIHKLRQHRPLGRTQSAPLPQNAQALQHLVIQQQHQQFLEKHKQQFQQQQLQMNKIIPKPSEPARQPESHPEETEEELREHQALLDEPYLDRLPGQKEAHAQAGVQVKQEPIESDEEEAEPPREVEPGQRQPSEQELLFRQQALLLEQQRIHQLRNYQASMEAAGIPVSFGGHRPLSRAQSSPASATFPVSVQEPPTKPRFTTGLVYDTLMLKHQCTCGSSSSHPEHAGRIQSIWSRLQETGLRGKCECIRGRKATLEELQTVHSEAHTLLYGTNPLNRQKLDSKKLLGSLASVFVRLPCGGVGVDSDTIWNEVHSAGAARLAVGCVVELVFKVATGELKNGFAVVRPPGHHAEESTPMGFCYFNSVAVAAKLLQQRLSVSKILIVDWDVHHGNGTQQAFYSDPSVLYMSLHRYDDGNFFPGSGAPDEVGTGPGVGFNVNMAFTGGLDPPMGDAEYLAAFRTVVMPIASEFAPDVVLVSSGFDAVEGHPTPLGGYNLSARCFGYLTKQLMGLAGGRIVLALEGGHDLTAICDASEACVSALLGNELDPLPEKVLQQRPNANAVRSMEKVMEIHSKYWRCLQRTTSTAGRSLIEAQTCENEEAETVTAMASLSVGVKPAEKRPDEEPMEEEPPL
In short: (§2)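 Human HDACs expressed as Strep-tagged fusions in transiently transfected HEK293/T17 cells, purified by Strep-Tactin. Substrate at 10 µM: Ac-GAK(Ac)-AMC for HDAC1/6, Boc-Lys(TFA)-AMC for the others. Reaction 30 min at 37 °C, trypsin stop, fluorescence 365/440 nm. 10-point 3-fold series from 100 µM, mean of two experiments.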

Histone deacetylase 1 [11] = target: T1, Histone deacetylase 1; assay: Inhibition of recombinant human HDAC1 expressed in HEK293T/17 cells using Ac-GAK(Ac)-AMC as substrate preincubated for 10 mins followed by substrate addition and measured after 30 mins by fluorescence-based assay; in short: as §2
Histone deacetylase 9 = Histone deacetylase 9 (Homo sapiens, UniProt Q9UKV0); assay: Inhibition of recombinant human HDAC9 expressed in HEK293T/17 cells using Boc-Lys(TFA)-AMC as substrate preincubated for 10 mins followed by substrate addition and measured after 30 mins by fluorescence-based assay; in short: as §2
Histone deacetylase 9, sequence (Q9UKV0 whole entry): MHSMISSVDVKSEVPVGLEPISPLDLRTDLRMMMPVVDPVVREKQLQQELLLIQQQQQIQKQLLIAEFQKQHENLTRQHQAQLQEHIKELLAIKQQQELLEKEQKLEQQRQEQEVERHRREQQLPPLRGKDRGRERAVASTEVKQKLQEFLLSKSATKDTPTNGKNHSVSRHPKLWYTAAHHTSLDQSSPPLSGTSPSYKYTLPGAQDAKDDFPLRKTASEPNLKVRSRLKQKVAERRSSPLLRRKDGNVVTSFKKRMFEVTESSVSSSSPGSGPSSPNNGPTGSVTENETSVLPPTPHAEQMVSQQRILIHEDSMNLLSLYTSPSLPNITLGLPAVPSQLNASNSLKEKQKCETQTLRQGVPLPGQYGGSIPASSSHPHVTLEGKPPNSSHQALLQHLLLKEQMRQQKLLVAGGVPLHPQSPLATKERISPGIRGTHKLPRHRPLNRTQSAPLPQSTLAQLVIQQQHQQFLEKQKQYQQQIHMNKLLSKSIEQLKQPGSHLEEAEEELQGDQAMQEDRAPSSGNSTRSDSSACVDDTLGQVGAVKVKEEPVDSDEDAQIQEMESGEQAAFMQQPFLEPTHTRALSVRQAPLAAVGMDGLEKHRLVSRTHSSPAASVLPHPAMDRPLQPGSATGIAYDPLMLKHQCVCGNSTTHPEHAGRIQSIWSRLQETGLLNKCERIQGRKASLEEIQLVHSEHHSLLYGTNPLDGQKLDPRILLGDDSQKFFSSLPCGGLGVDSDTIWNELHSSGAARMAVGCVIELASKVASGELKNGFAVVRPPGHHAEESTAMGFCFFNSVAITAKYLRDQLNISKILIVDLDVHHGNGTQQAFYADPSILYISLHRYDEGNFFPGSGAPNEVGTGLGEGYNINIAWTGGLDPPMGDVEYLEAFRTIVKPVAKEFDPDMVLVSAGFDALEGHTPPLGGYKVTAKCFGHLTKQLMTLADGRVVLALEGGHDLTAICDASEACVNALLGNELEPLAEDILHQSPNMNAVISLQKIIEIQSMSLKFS

Histone deacetylase 8 = target: T3, Histone deacetylase 8 (Homo sapiens, UniProt Q9BY41); assay: Inhibition of recombinant human HDAC8 expressed in HEK293T/17 cells using Boc-Lys(TFA)-AMC as substrate preincubated for 10 mins followed by substrate addition and measured after 30 mins by fluorescence-based assay; in short: as §2
T3 sequence (Q9BY41 whole entry): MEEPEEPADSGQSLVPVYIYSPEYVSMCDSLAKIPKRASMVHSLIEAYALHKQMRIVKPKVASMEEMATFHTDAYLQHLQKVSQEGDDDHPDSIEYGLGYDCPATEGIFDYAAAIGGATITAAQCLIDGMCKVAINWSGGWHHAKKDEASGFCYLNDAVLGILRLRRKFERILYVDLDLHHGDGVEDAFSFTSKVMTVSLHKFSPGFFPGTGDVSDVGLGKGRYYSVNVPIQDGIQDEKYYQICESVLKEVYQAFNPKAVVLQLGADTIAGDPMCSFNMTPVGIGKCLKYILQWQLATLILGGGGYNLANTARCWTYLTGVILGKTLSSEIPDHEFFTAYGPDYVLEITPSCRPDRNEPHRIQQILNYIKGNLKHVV

[12] = target: T2, Protein deacetylase HDAC6; assay: Inhibition of recombinant human HDAC6 expressed in HEK293T/17 cells using Ac-GAK(Ac)-AMC as substrate preincubated for 10 mins followed by substrate addition and measured after 30 mins by fluorescence-based assay
Histone deacetylase 5 = Histone deacetylase 5 (Homo sapiens, UniProt Q9UQL6); assay: Inhibition of recombinant human HDAC5 expressed in HEK293T/17 cells using Boc-Lys(TFA)-AMC as substrate preincubated for 10 mins followed by substrate addition and measured after 30 mins by fluorescence-based assay; in short: as §2
Histone deacetylase 5, sequence (Q9UQL6 whole entry): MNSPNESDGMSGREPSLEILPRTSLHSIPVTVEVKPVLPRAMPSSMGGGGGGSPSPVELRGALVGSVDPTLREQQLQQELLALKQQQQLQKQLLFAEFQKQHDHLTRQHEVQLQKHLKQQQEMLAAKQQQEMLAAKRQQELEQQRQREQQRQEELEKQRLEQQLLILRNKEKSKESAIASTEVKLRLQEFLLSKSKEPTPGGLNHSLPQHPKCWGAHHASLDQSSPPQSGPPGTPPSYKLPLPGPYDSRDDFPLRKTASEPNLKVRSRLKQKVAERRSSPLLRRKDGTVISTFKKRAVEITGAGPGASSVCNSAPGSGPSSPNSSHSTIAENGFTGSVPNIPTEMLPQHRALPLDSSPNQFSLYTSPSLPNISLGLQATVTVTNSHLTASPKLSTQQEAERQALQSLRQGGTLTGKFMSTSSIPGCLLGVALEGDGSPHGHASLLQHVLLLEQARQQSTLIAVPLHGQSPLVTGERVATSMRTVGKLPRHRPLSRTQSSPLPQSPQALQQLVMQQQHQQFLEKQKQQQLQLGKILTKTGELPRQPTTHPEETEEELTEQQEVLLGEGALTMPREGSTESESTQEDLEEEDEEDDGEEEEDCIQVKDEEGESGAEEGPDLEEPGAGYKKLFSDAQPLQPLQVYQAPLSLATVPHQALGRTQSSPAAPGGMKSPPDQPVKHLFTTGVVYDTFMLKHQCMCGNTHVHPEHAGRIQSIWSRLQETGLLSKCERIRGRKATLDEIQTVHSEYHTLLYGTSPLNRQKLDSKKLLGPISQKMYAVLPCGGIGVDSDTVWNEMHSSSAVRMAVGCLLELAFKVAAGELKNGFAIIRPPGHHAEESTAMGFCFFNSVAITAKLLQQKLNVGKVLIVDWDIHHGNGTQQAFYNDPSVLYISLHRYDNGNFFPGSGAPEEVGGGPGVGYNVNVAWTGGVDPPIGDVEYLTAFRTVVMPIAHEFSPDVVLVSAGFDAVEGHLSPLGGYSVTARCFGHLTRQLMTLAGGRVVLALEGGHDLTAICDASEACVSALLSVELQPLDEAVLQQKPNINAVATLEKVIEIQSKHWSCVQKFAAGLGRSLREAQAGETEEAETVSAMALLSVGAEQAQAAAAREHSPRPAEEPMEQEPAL

Histone deacetylase 11 = target: T4, Histone deacetylase 11 (Homo sapiens, UniProt Q96DB2); assay: Inhibition of recombinant human HDAC11 expressed in HEK293T/17 cells using Boc-Lys(TFA)-AMC as substrate preincubated for 10 mins followed by substrate addition and measured after 30 mins by fluorescence-based assay; in short: as §2
T4 sequence (Q96DB2 whole entry): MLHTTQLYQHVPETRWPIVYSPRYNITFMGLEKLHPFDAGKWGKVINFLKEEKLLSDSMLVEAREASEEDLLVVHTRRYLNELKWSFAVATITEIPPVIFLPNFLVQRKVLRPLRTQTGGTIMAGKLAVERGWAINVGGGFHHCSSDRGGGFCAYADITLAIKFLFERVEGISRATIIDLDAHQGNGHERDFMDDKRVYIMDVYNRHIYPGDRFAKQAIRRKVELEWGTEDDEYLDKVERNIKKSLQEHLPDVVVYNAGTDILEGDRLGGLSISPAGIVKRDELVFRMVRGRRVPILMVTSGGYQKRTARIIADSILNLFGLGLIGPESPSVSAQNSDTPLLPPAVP

Histone deacetylase 1 [13] = target: T1, Histone deacetylase 1; assay: (§3) Inhibition of recombinant full length C-terminal His/FLAG tagged human HDAC1 (1 to 482 residues) expressed in baculovirus infected sf9 insect cells using p53 (379 to 382 residues) derived fluorogenic peptide RHKKAc as substrate preincubated for 5 to 10 mins followed by substrate addition and further incubated for 2 hrs by fluorescence assay
[14] = target: T2, Protein deacetylase HDAC6; assay: as §3, with “N-terminal GST-tagged” for “full length C-terminal His/FLAG tagged”, “HDAC6” for “HDAC1”, “1215” for “482”
Histone deacetylase 1 [15] = target: T1, Histone deacetylase 1; assay: Inhibition of human recombinant HDAC1 using fluorogenic HDAC substrate by fluorescence assay
In short: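 Human full-length recombinant HDAC1 expressed in Sf9 cells via baculovirus. Substrate was the fluorogenic acetylated p53 379-382 peptide RHKKAc (50 µM) in pH 8.0 Tris buffer with NaCl, KCl, MgCl2, BSA and 1% DMSO final. Enzyme and compound were preincubated 5-10 min, then reacted 2 h at 30 °C. Developer plus TSA stopped the reaction; endpoint fluorescence was read.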

[16] = Induction of apoptosis in mouse SM1 cells at 100 nM by caspase3/7 reagent based luminescence assay; assay type: cell-based; conditions: 0.1 µM
In short: (§4)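 SM1 cells treated with HDAC inhibitors, with pan-HDACi and assay controls on every plate. ApoTox-Glo triplex readout: viability fluorescence 400Ex/505Em, cytotoxicity fluorescence 485Ex/520Em, then caspase 3/7 reagent read by luminescence for apoptosis.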

[17] = Cytotoxicity against mouse SM1 cells at 100 nM by ApoTox-Glo triplex assay; assay type: cell-based; conditions: 0.1 µM; in short: as §4

With `CC(C)(C)OC(=O)Nc1ccc(-c2cc(C(=O)NCCc3cc(C(=O)NO)no3)no2)cc1` the Activity (Salmonella typhimurium [1]) was “Non-Toxic”, the Activity (Salmonella typhimurium [2]) was “Non-Toxic” and the half-life [3] was 16 min. The Activity (Salmonella typhimurium [4]) was “Non-Toxic”, the Ratio IC50 (Homo sapiens [5]) was 2820 and the Activity (Salmonella typhimurium [6]) was “Non-Toxic”. The half-life [7] was 85 min.
For `O=C(NO)c1ccc(CNCc2csc3ccccc23)cc1`, the pIC50 (Histone deacetylase 1 [8]) was 5.12, the pIC50 [9] was 7.85 and the Ratio IC50 (Homo sapiens [10]) was 535.
`O=C(NO)c1ccc(CNC(=O)c2ccc(Cl)c(Cl)c2)cc1` gave a pIC50 (Histone deacetylase 4) of 5.45, a pIC50 (Histone deacetylase 1 [11]) of 7.47 and a pIC50 (Histone deacetylase 9) of 5.51. It also gave a pIC50 (Histone deacetylase 8) of 6.04, a pIC50 [12] of 8.70 and a pIC50 (Histone deacetylase 5) of 5.51. The pIC50 (Histone deacetylase 11) was 5.98, the pIC50 (Histone deacetylase 1 [13]) was 6.70 and the pIC50 [14] was 7.55.
For `CN(Cc1ccc(C(=O)NO)cc1F)CC12CC3CC(CC(C3)C1)C2`, the pIC50 (Histone deacetylase 1 [15]) was under 6.00.
With `Cc1[nH]c2ccccc2c1CCNCc1ccc(/C=C/C(=O)NO)cc1` [PANOBINOSTAT] the Activity [16] was “Toxic” and the Activity [17] was “Toxic”.
